Results on eight compounds are retold here after ChEMBL document CHEMBL1147658, “[2-11C]isopropyl-, [1-11C]ethyl-, and [11C]methyl-labeled phenoxyphenyl acetamide derivatives as positron emission tomography ligands for the peripheral benzodiazepine receptor: radiosynthesis, uptake, and in vivo binding in brain” (J Med Chem, 2006).

In data set [1] the target is T1, Translocator protein (Rattus norvegicus, UniProt P16257). In words: Displacement of [11C][…] from Sprague-Dawley rat brain PBR. Type of data set: tissue-based.
Data set [2] addresses T1, Translocator protein. In words: Displacement of [11C]DAA1106 from Sprague-Dawley rat brain PBR. Type of data set: tissue-based.
For data set [3], the target named is GABA-A receptor; anion channel. In words: Displacement of [11C]Flumazenil from Sprague-Dawley rat brain CBR. Type of data set: tissue-based.
A short description of data set [4]: Distribution coefficient of the compound, log D. To be noted: octanol/water. Type of data set: physicochemical. In a few lines:
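[11C]ligand (3-5 MBq) shaken with 1-octanol and 10 mM phosphate buffer pH 7.4, 5 mL each, then equilibrated 1 h at room temperature. Both phases counted by gamma counter; log D taken as the organic/aqueous concentration ratio (n=3).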

The test system of data set [5] is Rattus norvegicus. In words: Uptake in iv dosed Sprague-Dawley rat brain after 30 mins per gram of wet tissue. Type of data set: ADME, organism-based. To be noted: in vivo, 0.5 h. Put shortly:
(§1)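 Rats given [11C]ligand 45-50 MBq iv, alone or mixed with nonradioactive DAA1106 (1 mg/kg in 10% EtOH/saline). Killed 30 min later under ether. Brains frozen, cut into 20 µm sagittal cryosections and exposed to imaging plates for 60 min. Regional radioactivity read by bioimaging analyzer; brain uptake expressed as % injected dose per gram wet tissue (n=3).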

For data set [6], the system named is Rattus norvegicus. The data set is described as follows: Decrease in uptake in iv dosed Sprague-Dawley rat brain olfactory bulb after 30 mins per gram of wet tissue in presence of 1 mg/kg DAA1106. The format is ADME, organism-based. Also on record: dose 1 mg/kg, route intravenous. The settings on record: in vivo, 0.5 h. Put shortly:
as §1

Data set [7] has as its system Rattus norvegicus. In words: Decrease in uptake in iv dosed Sprague-Dawley rat brain striatum after 30 mins per gram of wet tissue in presence of 1 mg/kg DAA1106. The format is ADME, organism-based. Details: dose 1 mg/kg, route intravenous. To be noted: in vivo, 0.5 h. In a few lines:
as §1

In data set [8] the test system is Rattus norvegicus. The data set is described as follows: Decrease in uptake in iv dosed Sprague-Dawley rat brain frontal cortex after 30 mins per gram of wet tissue in presence of 1 mg/kg DAA1106. Details: dose 1 mg/kg, route intravenous. The settings on record: in vivo, 0.5 h. The format is ADME, organism-based. Put shortly: as §1
The test system of data set [9] is Rattus norvegicus. The data set is described as follows: Ratio for decrease in uptake in iv dosed Sprague-Dawley rat brain olfactory bulb to frontal cortex after 30 mins per gram of wet tissue in presence of 1 mg/kg DAA1106. The format is ADME, organism-based. Also on record: dose 1 mg/kg, route intravenous. The settings on record: in vivo, 0.5 h. Put shortly:
as §1

In data set [10] the test system is Rattus norvegicus. The data set is described as follows: Ratio for decrease in uptake in iv dosed Sprague-Dawley rat brain cerebellum to frontal cortex after 30 mins per gram of wet tissue in presence of 1 mg/kg DAA1106. To be noted: in vivo, 0.5 h. The format is ADME, organism-based. Details: dose 1 mg/kg, route intravenous. Put shortly: as §1
In data set [11] the test system is Rattus norvegicus. The data set is described as follows: Ratio for decrease in uptake in iv dosed Sprague-Dawley rat brain striatum to frontal cortex after 30 mins per gram of wet tissue in presence of 1 mg/kg DAA1106. The settings on record: in vivo, 0.5 h. Also on record: dose 1 mg/kg, route intravenous. The format is ADME, organism-based. Put shortly:
as §1

Data set [12] in a line: Plasma half life in iv dosed monkey. The format is ADME, organism-based, Macaca mulatta. The settings on record: rhesus monkey. Put shortly: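 Monkey given [11C]ligand 70-80 MBq iv. Arterial blood drawn at 1, 2, 5, 10, 20, 30 and 60 min. Plasma deproteinized with CH3CN and analysed by radio-HPLC for percentage of unchanged ligand.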
Data set [13] concerns Rhesus monkey. In words: Decrease in uptake in iv dosed rhesus monkey brain occipital cortex after 90 mins in presence of 1 mg/kg DAA1106. The format is ADME, organism-based, Macaca mulatta. Also on record: dose 1 mg/kg, route intravenous. The settings on record: in vivo, 1.5 h. In a few lines:
(§2)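 One awake male rhesus monkey (about 7.5 kg) imaged by 3D dynamic PET for 90 min after [11C]ligand 70-80 MBq iv. Blocker given iv 2 min before tracer: DAA1106 1 mg/kg, or PK11195 5 mg/kg, each in 10% EtOH/saline. Time-activity curves taken from 5 mm ROI on occipital cortex, as % dose/mL.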

Data set [14] deals with Rattus norvegicus. The data set is described as follows: Decrease in uptake in iv dosed Sprague-Dawley rat brain cerebellum after 30 mins per gram of wet tissue in presence of 1 mg/kg DAA1106. The format is ADME, organism-based. Also on record: dose 1 mg/kg, route intravenous. To be noted: in vivo, 0.5 h. Put shortly:
as §1

Data set [15] deals with Rhesus monkey. In words: Decrease in uptake in iv dosed rhesus monkey brain occipital cortex after 90 mins in presence of 5 mg/kg […]. Also on record: dose 5 mg/kg, route intravenous. To be noted: in vivo, 1.5 h. The format is ADME, organism-based, Macaca mulatta. Put shortly: as §2

Molecules are shown by their SMILES.

T1 sequence (P16257 whole entry, looked up): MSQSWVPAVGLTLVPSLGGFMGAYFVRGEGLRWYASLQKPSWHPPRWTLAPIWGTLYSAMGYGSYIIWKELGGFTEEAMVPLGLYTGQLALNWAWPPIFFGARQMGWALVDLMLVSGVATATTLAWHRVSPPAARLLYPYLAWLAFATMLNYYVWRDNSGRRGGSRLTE

In the case of `CC(=O)N(Cc1ccccc1OC(C)C)c1ccc(Cl)cc1Oc1ccccc1`, the Ki at Translocator protein [1] is 0.19 nM; on Translocator protein [2], 0.68 nM; in data set [3], above 1000 nM. In [4], this compound returned a logD of 4.02.

Consider `COc1ccccc1CN(C(C)=O)c1ccc(Cl)cc1Oc1ccccc1`, for which the Ki on Translocator protein [1] was 0.074 nM; at Translocator protein [2], 0.31 nM; in data set [3] it was above 1000 nM. The compound also returned a logD in [4] of 3.74.

Turning to `CC(=O)N(Cc1ccccc1O[11CH](C)C)c1ccc(Cl)cc1Oc1ccccc1`, the Drug uptake with Rattus norvegicus [5] is given as 0.17%; with Rattus norvegicus [6], 43%; with Rattus norvegicus [7] it was 63%; in the data set with Rattus norvegicus [8], 63%. Further, the Ratio in the data set on Rattus norvegicus [9] came to 1.5; with Rattus norvegicus [10], 1; with Rattus norvegicus [11], 1. Further, the half-life in data set [12] was found to be 13 min.

For the compound `CC(=O)N(Cc1ccccc1O[11CH3])c1ccc(Cl)cc1Oc1ccccc1`, the Drug uptake in the data set on Rhesus monkey [13] stood at 60%; in the data set on Rattus norvegicus [5], 0.32%; in the data set with Rattus norvegicus [6] it was 37%; in the data set with Rattus norvegicus [7] it was 63%; with Rattus norvegicus [8], 63%. In addition, the Ratio in the data set with Rattus norvegicus [9] worked out at 2.3; in the data set with Rattus norvegicus [10], 1; in the data set on Rattus norvegicus [11], 1. The half-life in data set [12] worked out at 21 min.

As for `C[11CH2]Oc1ccccc1CN(C(C)=O)c1ccc(Cl)cc1Oc1ccccc1`, the Drug uptake with Rattus norvegicus [5] was 0.27%; in the data set on Rattus norvegicus [6] it was 33%; in the data set on Rattus norvegicus [7], 63%; with Rattus norvegicus [8], 63%. The Ratio is reported as 1.5 in the data set with Rattus norvegicus [9], 1 with Rattus norvegicus [10] and 1 with Rattus norvegicus [11]. Besides, in data set [12], the half-life came to 20 min.

With `CCOc1ccccc1CN(C(C)=O)c1ccc(Cl)cc1Oc1ccccc1`, the figures for the Ki (on Translocator protein [1]; on Translocator protein [2]; in data set [3]) were 0.098 nM, 0.41 nM and above 1000 nM, respectively. This compound also displayed a logD in data set [4] of 3.81.

In the case of `COc1ccc(OC)c(CN(C(C)=O)c2cc(F)ccc2Oc2ccccc2)c1`, the Ki at Translocator protein [1] was 0.095 nM; in data set [3], above 1000 nM.

As to `CCC(C)N(C)C(=O)c1cc2ccccc2c(-c2ccccc2Cl)n1` (configuration not stated) [PK-11195], the Ki in [3] is above 1000 nM. In addition, the Drug uptake came out at 44% in the data set with Rattus norvegicus [14] and 70% in the data set on Rhesus monkey [15].
